Here are results for one compound from ChEMBL document CHEMBL4382267, “Fusaristatin C, a Cyclic Lipodepsipeptide from Pithomyces sp. RKDO 1698” (J Nat Prod, 2018).

The source made the active and inactive calls. The calls are words filed in the database; no cut-off is given here.

Series [1] deals with MCF7. The experiment in a line: Cytotoxicity against human MCF7 cells measured after 24 hrs by alamar blue assay. The class given is functional, cell-based.
The nature of series [2]: Cytotoxicity against HEKa cells measured after 24 hrs by alamar blue assay. The class given is cell-based. To be noted: human.
The test system of series [3] is Proteus vulgaris. The experiment in a line: Antimicrobial activity against Proteus vulgaris ATCC 12454 at 265 uM after 22 hrs by microbroth dilution method. It counts as functional, organism-based. Put shortly: (§1)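 Microbroth dilution assay. The top concentration tested was 128 μg/mL, equal to 265 μM.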
The test system of series [4] is Mycobacterium tuberculosis. The experiment in a line: Antimicrobial activity against Mycobacterium tuberculosis ATCC 25177 at 265 uM after 4 days by microplate alamar blue assay. It counts as functional, organism-based. To be noted: H37Ra.
In series [5] the test system is HCT-116. The experiment in a line: Cytotoxicity against human HCT116 cells measured after 24 hrs by alamar blue assay. It counts as functional, cell-based.
The subject of series [6] is Enterococcus faecium. The experiment in a line: Antimicrobial activity against vancomycin-resistant Enterococcus faecium EF379 at 265 uM after 22 hrs by microbroth dilution method. The class given is functional, organism-based. The method in brief: (§2)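 Microbroth dilution susceptibility test; compound tested up to a highest concentration of 128 μg/mL (265 μM).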
Series [7] concerns Pseudomonas aeruginosa. Put plainly: Antimicrobial activity against Pseudomonas aeruginosa ATCC 14210 at 265 uM after 22 hrs by microbroth dilution method. The class given is functional, organism-based. Put shortly: as §1
Series [8] deals with Candida albicans. The experiment in a line: Antimicrobial activity against Candida albicans ATCC 14035 at 265 uM after 22 hrs by microbroth dilution method. It counts as functional, organism-based. The method in brief:
as §1

The subject of series [9] is Staphylococcus aureus. Put plainly: Antimicrobial activity against methicillin resistant Staphylococcus aureus ATCC 33591 at 265 uM after 22 hrs by microbroth dilution method. It counts as functional, organism-based. Put shortly: as §2
The species entered for series [10] is Homo sapiens. The experiment in a line: Cytotoxicity against human HTB-26 cells measured after 24 hrs by alamar blue assay. It counts as functional, cell-based.
For series [11], the system named is Staphylococcus warneri. The experiment in a line: Antimicrobial activity against Staphylococcus warneri ATCC 17917 at 265 uM after 22 hrs by microbroth dilution method. It counts as functional, organism-based. The method in brief:
as §1

Series [12] concerns BJ. The experiment in a line: Cytotoxicity against human BJ cells measured after 24 hrs by alamar blue assay. It counts as cell-based.
The test system of series [13] is Vero. Put plainly: Cytotoxicity against African green monkey Vero cells measured after 24 hrs by alamar blue assay. The class given is cell-based. To be noted: chlorocebus sabaeus.

As to `C=C1NC(=O)[C@H](C)[C@H](CCCCCCCC(C)CCC)OC(=O)[C@H](CO)NC(=O)CCNC1=O` (stereo partly drawn), the result in [1], in series [3], in [4], in series [5], in series [6] and in [7] was inactive. Also, the result in series [8], in series [9], in [10] and in series [11] was inactive. Besides, the Activity entry in series [2], in [12] and in [13] was “Non-Toxic” in each case.
